Each structure is given as a SMILES string. Activity calls are given as the source filed them. No cut-off for these calls is given here.

Data set [1] addresses T1, Polyunsaturated fatty acid 5-lipoxygenase (Homo sapiens) (UniProt P09917).
T1 sequence (whole entry): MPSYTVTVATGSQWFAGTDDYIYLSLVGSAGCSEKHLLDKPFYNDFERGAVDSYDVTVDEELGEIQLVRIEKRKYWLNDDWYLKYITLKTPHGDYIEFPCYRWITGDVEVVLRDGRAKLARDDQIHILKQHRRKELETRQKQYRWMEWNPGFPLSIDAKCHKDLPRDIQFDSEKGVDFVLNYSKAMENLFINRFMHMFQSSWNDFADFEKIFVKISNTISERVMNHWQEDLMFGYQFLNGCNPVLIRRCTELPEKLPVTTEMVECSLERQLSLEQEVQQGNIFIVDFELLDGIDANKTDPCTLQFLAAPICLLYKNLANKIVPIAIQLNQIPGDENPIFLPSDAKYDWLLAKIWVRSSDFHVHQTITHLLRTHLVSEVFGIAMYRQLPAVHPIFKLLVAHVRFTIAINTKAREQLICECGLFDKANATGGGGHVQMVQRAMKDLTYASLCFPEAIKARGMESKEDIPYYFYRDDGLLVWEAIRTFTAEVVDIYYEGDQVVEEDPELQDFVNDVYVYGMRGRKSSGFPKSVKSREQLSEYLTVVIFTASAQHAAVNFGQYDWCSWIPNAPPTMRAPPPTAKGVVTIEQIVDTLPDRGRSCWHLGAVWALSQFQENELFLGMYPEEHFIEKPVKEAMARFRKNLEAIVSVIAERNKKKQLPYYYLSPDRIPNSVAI
The data set is described as follows: Inhibition of nuclear localization of 5-LO (unknown origin) expressed in HEK293 cells at 10 uM preincubated for 10 mins followed by Ca2+ ionophore A23187 stimulation for 20 mins and measured after 1 hr by DAPI staining-based immunofluorescence microscopic analysis. The format is cell-based. Put shortly: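 HEK293 cells stably expressing 5-LO and FLAP, on poly-L-lysine coverslips, pre-incubated 10 min with 10 µM compound or 0.1% DMSO, then stimulated with 2.5 µM A23187 for 20 min at 37 °C. After fixation and permeabilization, stained with anti-5-LO and anti-FLAP antibodies and fluorescent secondaries; imaged by immunofluorescence microscopy, 100 cells from three experiments.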

Data set [2] deals with T2, Polyunsaturated fatty acid lipoxygenase ALOX12 (Homo sapiens) (UniProt P18054).
T2 sequence (whole entry): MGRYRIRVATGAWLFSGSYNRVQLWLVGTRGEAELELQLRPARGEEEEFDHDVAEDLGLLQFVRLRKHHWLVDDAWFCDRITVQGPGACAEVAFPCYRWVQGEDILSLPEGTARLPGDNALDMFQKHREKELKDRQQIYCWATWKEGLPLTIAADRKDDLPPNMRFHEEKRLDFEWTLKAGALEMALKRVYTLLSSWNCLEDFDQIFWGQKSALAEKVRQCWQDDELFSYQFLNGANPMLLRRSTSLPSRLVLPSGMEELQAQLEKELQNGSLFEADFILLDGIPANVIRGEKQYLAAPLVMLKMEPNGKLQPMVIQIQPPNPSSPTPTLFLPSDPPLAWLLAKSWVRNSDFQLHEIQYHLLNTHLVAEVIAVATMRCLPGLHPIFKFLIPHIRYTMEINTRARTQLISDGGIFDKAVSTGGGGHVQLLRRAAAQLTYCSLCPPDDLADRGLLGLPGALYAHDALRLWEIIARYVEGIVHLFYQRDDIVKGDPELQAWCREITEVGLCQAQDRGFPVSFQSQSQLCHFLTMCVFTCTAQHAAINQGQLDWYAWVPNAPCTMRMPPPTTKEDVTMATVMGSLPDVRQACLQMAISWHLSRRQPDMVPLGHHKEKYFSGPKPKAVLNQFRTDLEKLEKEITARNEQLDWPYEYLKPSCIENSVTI
As to the kind of experiment: Modulation of 12-LO-mediated 12-HETE level in human M2 macrophages derived from IL4-polarized human monocyte derived macrophages at 3 uM preincubated for 15 mins followed by Escherichia coli (O6:K2:H1) challenge for 90 mins by LC-MS/MS analysis. Put shortly: (§1)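 Monocytes differentiated 6 days with M-CSF (20 ng/ml), then polarized 48 h with IL-4 20 ng/ml (M2). Cells (2 × 10^6) in PBS/1 mM CaCl2 pre-incubated 15 min at 37 °C with 3 µM compound or 0.1% DMSO, then challenged with E. coli O6:K2:H1 (1:50) for 90 min. Lipid mediators extracted by SPE with deuterated internal standards and quantified by UPLC-MS/MS as % of vehicle.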

The subject of the next data set is Mus musculus. As to the kind of experiment: Antiinflammatory activity in zymosan induced CD-1 mouse model of inflammation assessed as reduction in LTB4 levels in air pouch at 10 mg/kg, ip preincubated for 30 mins followed by zymosan challenge and measured after 4 hrs by ELISA. Type of data set: functional, organism-based. Put shortly: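 Air pouch formed by s.c. injection of 2.5 mL sterile air in CD-1 mice; on day 6, 10 mg/kg i.p. (2% DMSO/saline) given 30 min before 1 ml 1% w/v zymosan into the pouch. After 4 h, exudate collected with 1 ml saline and centrifuged; leukocytes counted in Burker chamber; LTB4 in supernatant by ELISA (ng/mL). n=6 mice per group.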
Background: ELISA stands for enzyme-linked immunosorbent assay.

Data set [3] concerns the target T1, Polyunsaturated fatty acid 5-lipoxygenase (Homo sapiens). As to the kind of experiment: Inhibition of recombinant human 5-LO expressed in Escherichia coli BL21 (DE3) using 2.5 to 80 uM arachidonic acid as substrate […] followed by CaCl2 and substrate addition measured after 10 mins by RP-HPLC analysis.
Another data set deals with Macrophage cell line. The data set is described as follows: Modulation of 13-HDHA level in human M2 macrophages derived from IL4-polarized human monocyte derived macrophages at 3 uM preincubated for 15 mins followed by Escherichia coli (O6:K2:H1) challenge for 90 mins by LC-MS/MS analysis. The format is functional. Put shortly:
as §1

The target of a further data set is Cyclooxygenase (Homo sapiens, UniProt P35354+P23219). As to the kind of experiment: Inhibition of COX1/2 (unknown origin) at 10 uM. Type of data set: protein assay.

For `O=C(O)c1ccc(N(Cc2cccc(OCc3ccccc3)c2)S(=O)(=O)c2ccc(-c3ccccc3)cc2)cc1`, the inhibition result in data set [1] was “inactive”. For the same molecule, the Activity worked out at 151% in data set [2] and 127% with Macrophage cell line. Besides, in the data set on Mus musculus, the outcome was Active. In addition, the inhibition entry in data set [3] is “Active”. The “inhibition (INH)” value against Cyclooxygenase is recorded as “Not Active”.

The values are drawn from ChEMBL document CHEMBL4270576, “Discovery of a benzenesulfonamide-based dual inhibitor of microsomal prostaglandin E2 synthase-1 and 5-lipoxygenase that favorably modulates lipid mediator biosynthesis in inflammation” (Eur J Med Chem, 2018).
